Laboratory results from ChEMBL document CHEMBL1765016, “Indolylarylsulfones as HIV-1 non-nucleoside reverse transcriptase inhibitors: new cyclic substituents at indole-2-carboxamide” (J Med Chem, 2011).

Assays:
[1] = test system: Human immunodeficiency virus 2; test: Antiviral activity against HIV2 isolate ROD infected in human CEM cells assessed as inhibition of virus-induced cytopathicity after 4 days by microscopic analysis; format: functional, organism-based; conditions: Human immunodeficiency virus 2, ISOLATE ROD, CCRF-CEM, 96 h
How it was run: (§1)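 CEM cells (~3 × 10⁵ cells/mL) infected with ~100 CCID₅₀ virus per mL, seeded into wells with compound dilutions. Syncytia (giant cell) formation scored microscopically after 4 days at 37 °C. EC₅₀ is the concentration protecting cells by 50%. Values are means of two experiments in triplicate.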

[2] = test system: Human immunodeficiency virus 1; test: Antiviral activity against wild type HIV1 3B infected in human CEM cells assessed as inhibition of virus-induced cytopathicity after 4 days by microscopic analysis; format: functional, organism-based; conditions: Human immunodeficiency virus 1, 3B, CCRF-CEM, 96 h; how it was run: as §1
[3] = molecular target: Human immunodeficiency virus type 1 reverse transcriptase (Human immunodeficiency virus 1, UniProt Q72547, Y181I); test: Inhibition of HIV1 reverse transcriptase Y181I mutant expressed in Escherichia coli assessed as incorporation of [3H]dTTP into poly(rA)/oligo(dT) by scintillation counting
How it was run: (§2)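 The RT was recombinant p66(His)/p51 heterodimer, mutant form, expressed in E. coli. TCA-precipitable radioactivity on GF/C filters was read by scintillation. IC50 is the concentration giving 50% inhibition.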

[4] = molecular target: Human immunodeficiency virus type 1 reverse transcriptase (Human immunodeficiency virus 1, UniProt Q72547, K103N); test: Inhibition of HIV1 reverse transcriptase K103N mutant expressed in Escherichia coli assessed as incorporation of [3H]dTTP into poly(rA)/oligo(dT) by scintillation counting; how it was run: as §2
[5] = molecular target: Human immunodeficiency virus type 1 reverse transcriptase (Human immunodeficiency virus 1, UniProt Q72547, L100I); test: Inhibition of HIV1 reverse transcriptase L100I mutant expressed in Escherichia coli assessed as incorporation of [3H]dTTP into poly(rA)/oligo(dT) by scintillation counting; how it was run: as §2
[6] = molecular target: Human immunodeficiency virus type 1 reverse transcriptase (Human immunodeficiency virus 1, UniProt Q72547); test: Inhibition of HIV1 wild type reverse transcriptase expressed in Escherichia coli assessed as incorporation of [3H]dTTP into poly(rA)/oligo(dT) by scintillation counting
How it was run: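 Template was poly(rA)/oligo(dT) 10:1 (0.3 μM 3′-OH ends) with 10 μM [³H]dTTP, at 37 °C. TCA-precipitable counts were taken on GF/C filters. IC₅₀ is 50% inhibition of RT activity.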

[7] = test system: Human immunodeficiency virus 1; test: Antiviral activity against HIV1 harboring reverse transcriptase E138K mutant infected in human MT-4 cells assessed as inhibition of virus-induced cytopathicity after 4 days by MTT assay; format: functional, organism-based; conditions: Human immunodeficiency virus 1, MT4, 96 h
How it was run: (§3)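 MT-4 cells at 1 × 10⁵ cells/mL were infected with RT-mutant HIV-1 at a multiplicity of infection of 0.02. They were plated at once with serial compound dilutions (DMSO stocks of 50 mM or higher). […] Virus stocks had been titrated in MT-4 cells as CCID50.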

[8] = test system: Human immunodeficiency virus 1; test: Antiviral activity against HIV1 harboring reverse transcriptase Y188L mutant infected in human MT-4 cells assessed as inhibition of virus-induced cytopathicity after 4 days by MTT assay; format: functional, organism-based; conditions: Human immunodeficiency virus 1, MT4, 96 h; how it was run: as §3
[9] = test system: Human immunodeficiency virus 1; test: Antiviral activity against HIV1 harboring reverse transcriptase Y181C mutant infected in human MT-4 cells assessed as inhibition of virus-induced cytopathicity after 4 days by MTT assay; format: functional, organism-based; conditions: Human immunodeficiency virus 1, MT4, 96 h; how it was run: as §3
[10] = test system: Human immunodeficiency virus 1; test: Antiviral activity against […] harboring reverse transcriptase K103N mutant infected in human MT-4 cells assessed as inhibition of virus-induced cytopathicity after 4 days by MTT assay; format: functional, organism-based; conditions: Human immunodeficiency virus 1, MT4, 96 h; how it was run: as §3
[11] = test system: Human immunodeficiency virus 1; test: Antiviral activity against HIV1 harboring reverse transcriptase L100I mutant infected in human MT-4 cells assessed as inhibition of virus-induced cytopathicity after 4 days by MTT assay; format: functional, organism-based; conditions: Human immunodeficiency virus 1, MT4, 96 h; how it was run: as §3
[12] = test system: Human immunodeficiency virus 1; test: Antiviral activity against wild type HIV1 3B infected in human MT-4 cells assessed as inhibition of virus-induced cytopathicity after 4 days by MTT assay; format: functional, organism-based; conditions: Human immunodeficiency virus 1, 3B, MT4, 96 h
How it was run: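 MT-4 cells at 1 × 10⁵ cells/mL, infected at MOI 0.02 (virus titrated as CCID₅₀ in MT-4), dispensed immediately onto serial compound concentrations (DMSO stocks ≥50 mM). Viable cells counted by MTT after 4 days at 37 °C. EC₅₀ is the concentration giving 50% protection of cell viability. Values are means of at least three experiments.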

[13] = test system: Human immunodeficiency virus 1; test: Antiviral activity against HIV1 clade A UG273 infected in PHA-stimulated human PBMC assessed as inhibition of p24 production after 10 to 12 days by ELISA; format: functional, organism-based; conditions: Human immunodeficiency virus 1, clade A UG273
How it was run: (§4)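 PHA-stimulated (2 μg/mL, 3 days, 37 °C) donor PBMC blasts, washed in PBS, seeded 0.5 × 10⁶ cells/well in RPMI 1640 with 10% fetal calf serum and IL-2 (25 units/mL) containing varying compound concentrations; virus added at 250 pg p24/mL final. Supernatant collected days 10-12 and assayed for HIV-1 core antigen.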

[14] = test system: Human immunodeficiency virus 1; test: Antiviral activity against HIV1 clade B BaL infected in PHA-stimulated human PBMC assessed as inhibition of p24 production after 10 to 12 days by ELISA; format: functional, organism-based; conditions: Human immunodeficiency virus 1, clade B BaL; how it was run: as §4
[15] = test system: Human immunodeficiency virus 1; test: Antiviral activity against HIV1 clade C DJ259 infected in PHA-stimulated human PBMC assessed as inhibition of p24 production after 10 to 12 days by ELISA; format: functional, organism-based; conditions: Human immunodeficiency virus 1, clade C DJ259; how it was run: as §4
[16] = test system: Human immunodeficiency virus 1; test: Antiviral activity against HIV1 clade A/E ID12 infected in PHA-stimulated human PBMC assessed as inhibition of p24 production after 10 to 12 days by ELISA; format: functional, organism-based; conditions: Human immunodeficiency virus 1, clade A/E ID12; how it was run: as §4
[17] = test system: Human immunodeficiency virus 1; test: Antiviral activity against HIV1 group O BCF06 infected in PHA-stimulated human PBMC assessed as inhibition p24 production after 10 to 12 days by ELISA; format: functional, organism-based; conditions: Human immunodeficiency virus 1, group O BCF06; how it was run: as §4
[18] = Selectivity index, CC50 for human CEM cells to IC50 for HIV1 3B; format: functional, CCRF-CEM
How it was run: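 Ratio of CC₅₀ (Coulter count, mock-infected CEM) to EC₅₀ (CEM, HIV-1 IIIB, microscopic syncytia scoring at day 4).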

[19] = Cytotoxicity against human CEM cells by coulter counter analysis; format: cell-based; conditions: CEM (CCRF-CEM) cells
How it was run: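 Mock-infected CEM cultures with compound, cell number counted by Coulter counter as percent of untreated control. CC₅₀ (50% reduction in proliferation) was read from plots against concentration. Values are means of two experiments in triplicate.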

[20] = test system: Human immunodeficiency virus type 1 reverse transcriptase (Human immunodeficiency virus 1), Q72547 [K103N]; test: Ratio of compound IC50 to efavirenz IC50 for HIV1 reverse transcriptase K103N mutant

SMILES	EC50 [1] [µM]	EC50 [2] [nM]	IC50 [3] [µM]	IC50 [4] [nM]	IC50 [5] [nM]	IC50 [6] [nM]	EC50 [7] [nM]	EC50 [8] [nM]	EC50 [9] [nM]	EC50 [10] [nM]	EC50 [11] [nM]	EC50 [12] [nM]	EC50 [13] [nM]	EC50 [14] [nM]	EC50 [15] [nM]	EC50 [16] [nM]	EC50 [17] [nM]	Selectivity Index [18]	CC50 [19] [µM]	Ratio IC50 [20]
Cc1cc(C)cc(S(=O)(=O)c2c(C(=O)NCN3CCOCC3)[nH]c3ccc(Cl)cc23)c1	> 2	1.9	5.48	512	117	54	14	440	23	11	8	3.2	0.1	0.1	0.5	0.3	0.9	5789	11	–
Cc1cc(C)cc(S(=O)(=O)c2c(C(=O)NCc3ccccc3)[nH]c3ccc(Cl)cc23)c1	> 10	5.7	> 40	> 40000	15	21	18	480	46	11	6.1	11	–	–	–	–	–	–	244	–
Cc1cc(C)cc(S(=O)(=O)c2c(C(=O)NCCn3cccc3)[nH]c3ccc(Cl)cc23)c1	> 10	6.5	> 40	85	34	14	18	> 1000	67	15	11	15	2.1	2.3	3.5	2.9	3.2	8308	54	–
Cc1cc(C)cc(S(=O)(=O)c2c(C(=O)NCN3CCCCC3)[nH]c3ccc(Cl)cc23)c1	> 2	1.3	0.581	120	37	8	–	–	–	–	–	–	–	–	–	–	–	7615	9.9	> 160
Cc1cc(C)cc(S(=O)(=O)c2c(C(=O)NCCN3CCCC3)[nH]c3ccc(Cl)cc23)c1	> 2	17	> 40	660	248	80	260	> 1000	380	80	84	19	–	–	–	–	–	418	7.1	–
Cc1cc(C)cc(S(=O)(=O)c2c(C(=O)NCc3ccccc3)[nH]c3ccc(Br)cc23)c1	> 2	5.7	> 40	1850	273	1050	51	≥ 450	59	15	11	16	–	–	–	–	–	30175	172	–
Cc1cc(C)cc(S(=O)(=O)c2c(C(=O)NCCOc3ccccc3)[nH]c3ccc(Cl)cc23)c1	> 10	26	> 40	> 40000	> 40000	2390	380	> 1000	> 1000	> 1000	440	300	–	–	–	–	–	7962	207	–
Cc1cc(C)cc(S(=O)(=O)c2c(C(=O)NCN3CCCCC3)[nH]c3ccc([N+](=O)[O-])cc23)c1	7.5	3.1	0.999	307	10	13	–	–	–	–	–	–	–	–	–	–	–	3871	12	–
Cc1cc(C)cc(S(=O)(=O)c2c(C(=O)NCCN3CCCC3)[nH]c3ccc([N+](=O)[O-])cc23)c1	> 10	16	> 40	1350	594	280	–	–	–	–	–	–	–	–	–	–	–	1313	21	–
Cc1cc(C)cc(S(=O)(=O)c2c(C(=O)NCCc3ccccc3)[nH]c3ccc(Cl)cc23)c1	> 50	5.7	> 40	10400	27	77	65	> 1000	100	52	19	21	–	–	–	–	–	32456	185	–
Cc1cc(C)cc(S(=O)(=O)c2c(C(=O)NCN3CCCC3)[nH]c3ccc(Cl)cc23)c1	> 2	3.3	0.442	96	26	12	–	–	–	–	–	–	0.1	0.1	0.1	0.3	0.2	3333	11	–
Cc1cc(C)cc(S(=O)(=O)c2c(C(=O)NCc3ccccc3)[nH]c3ccc([N+](=O)[O-])cc23)c1	> 2	6.2	> 40	459	14	17	16	470	54	11	7	10	–	–	–	–	–	1290	8	–
